Experimental data published in ChEMBL document CHEMBL2034859, “Simple, fast and efficient synthesis of β-keto esters from the esters of heteroaryl compounds, its antimicrobial study and cytotoxicity towards various cancer cell lines” (Bioorg Med Chem Lett, 2012).

Columns and labels:
ACHN [1] = assay: Cytotoxicity against human ACHN cells at 10 uM after 48 hrs by WST-1 assay; format: functional
Method in brief: (§1)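 Cells from ATCC were grown in DMEM with 10% heat-inactivated FBS at 37 °C in 5% CO2. Log-phase cells were seeded at 5 × 10^3 per well and left to recover overnight. They were then exposed to a range of compound concentrations for 48 h, with 0.2% DMSO as the vehicle control. CCK-8 (WST) reagent was added for 2 h and absorbance was measured.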

NCI-H460 [2] = assay: Cytotoxicity against human NCI-H460 cells at 10 uM after 48 hrs by WST-1 assay; format: functional
Method in brief: (§2)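 Cells from ATCC, grown in DMEM with 10% heat-inactivated FBS at 37 °C in humidified 5% CO2. Log-phase cells seeded at 5 × 10^3 cells/well and left to recover overnight, then exposed to varying compound concentrations for 48 h. Controls received medium with 0.2% DMSO vehicle. CCK-8 ([…]) reagent added at 5 µL/well for 2 h, then absorbance read.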

HCT-116 [3] = assay: Cytotoxicity against human HCT116 cells at 10 uM after 48 hrs by WST-1 assay; format: functional; method in brief: as §1
PANC-1 [4] = assay: Cytotoxicity against human PANC1 cells at 30 uM after 48 hrs by WST-1 assay; format: functional; method in brief: as §2
HCT-116 [5] = assay: Cytotoxicity against human HCT116 cells at 0.1 uM after 48 hrs by WST-1 assay; format: functional; method in brief: as §1
PANC-1 [6] = assay: Cytotoxicity against human PANC1 cells at 0.3 uM after 48 hrs by WST-1 assay; format: functional; method in brief: as §2
PANC-1 [7] = assay: Cytotoxicity against human PANC1 cells at 0.03 uM after 48 hrs by WST-1 assay; format: functional; method in brief: as §2
NCI-H460 [8] = assay: Cytotoxicity against human NCI-H460 cells at 3 uM after 48 hrs by WST-1 assay; format: functional; method in brief: as §2
NCI-H460 [9] = assay: Cytotoxicity against human NCI-H460 cells at 0.1 uM after 48 hrs by WST-1 assay; format: functional; method in brief: as §2
PANC-1 [10] = assay: Cytotoxicity against human PANC1 cells at 1 uM after 48 hrs by WST-1 assay; format: functional; method in brief: as §2
Calu-1 [11] = assay: Cytotoxicity against human Calu1 cells at 0.03 uM after 48 hrs by WST-1 assay; format: functional; method in brief: as §1
NCI-H460 [12] = assay: Cytotoxicity against human NCI-H460 cells at 30 uM after 48 hrs by WST-1 assay; format: functional; method in brief: as §2
ACHN [13] = assay: Cytotoxicity against human ACHN cells at 0.3 uM after 48 hrs by WST-1 assay; format: functional; method in brief: as §1
HCT-116 [14] = assay: Cytotoxicity against human HCT116 cells after 48 hrs by WST-1 assay; format: functional, cell-based; details: HCT-116, 48 h; method in brief: as §1
PANC-1 [15] = assay: Cytotoxicity against human PANC1 cells at 3 uM after 48 hrs by WST-1 assay; format: functional; method in brief: as §2
ACHN [16] = assay: Cytotoxicity against human ACHN cells at 30 uM after 48 hrs by WST-1 assay; format: functional; method in brief: as §1
MCF-10A [17] = assay: Cytotoxicity against human MCF10A cells at 0.03 uM after 48 hrs by WST1 assay; format: cell-based
MCF-10A [18] = assay: Cytotoxicity against human MCF10A cells at 1 uM after 48 hrs by WST1 assay; format: cell-based
Calu-1 [19] = assay: Cytotoxicity against human Calu1 cells at 10 uM after 48 hrs by WST-1 assay; format: functional; method in brief: as §1
ACHN [20] = assay: Cytotoxicity against human ACHN cells at 3 uM after 48 hrs by WST-1 assay; format: functional; method in brief: as §1
Calu-1 [21] = assay: Cytotoxicity against human Calu1 cells at 3 uM after 48 hrs by WST-1 assay; format: functional; method in brief: as §1
NCI-H460 [22] = assay: Cytotoxicity against human NCI-H460 cells at 0.3 uM after 48 hrs by WST-1 assay; format: functional; method in brief: as §2
HCT-116 [23] = assay: Cytotoxicity against human HCT116 cells at 1 uM after 48 hrs by WST-1 assay; format: functional; method in brief: as §1
MCF-10A [24] = assay: Cytotoxicity against human MCF10A cells at 30 uM after 48 hrs by WST1 assay; format: cell-based
Calu-1 [25] = assay: Cytotoxicity against human Calu1 cells at 0.3 uM after 48 hrs by WST-1 assay; format: functional; method in brief: as §1
HCT-116 [26] = assay: Cytotoxicity against human HCT116 cells at 3 uM after 48 hrs by WST-1 assay; format: functional; method in brief: as §1
MCF-10A [27] = assay: Cytotoxicity against human MCF10A cells at 0.1 uM after 48 hrs by WST1 assay; format: cell-based
Calu-1 [28] = assay: Cytotoxicity against human Calu1 cells at 0.01 uM after 48 hrs by WST-1 assay; format: functional; method in brief: as §1
ACHN [29] = assay: Cytotoxicity against human ACHN cells at 0.03 uM after 48 hrs by WST-1 assay; format: functional; method in brief: as §1
PANC-1 [30] = assay: Cytotoxicity against human PANC1 cells after 48 hrs by WST-1 assay; format: functional, cell-based; details: PANC-1, 48 h; method in brief: as §2
Calu-1 [31] = assay: Cytotoxicity against human Calu1 cells at 1 uM after 48 hrs by WST-1 assay; format: functional; method in brief: as §1
ACHN [32] = assay: Cytotoxicity against human ACHN cells at 1 uM after 48 hrs by WST-1 assay; format: functional; method in brief: as §1
MCF-10A [33] = assay: Cytotoxicity against human MCF10A cells at 0.3 uM after 48 hrs by WST1 assay; format: cell-based
HCT-116 [34] = assay: Cytotoxicity against human HCT116 cells at 0.03 uM after 48 hrs by WST-1 assay; format: functional; method in brief: as §1
MCF-10A [35] = assay: Cytotoxicity against human MCF10A cells after 48 hrs by WST1 assay; format: cell-based
MCF-10A [36] = assay: Cytotoxicity against human MCF10A cells at 10 uM after 48 hrs by WST1 assay; format: cell-based
Calu-1 [37] = assay: Cytotoxicity against human Calu1 cells at 30 uM after 48 hrs by WST-1 assay; format: functional; method in brief: as §1
ACHN [38] = assay: Cytotoxicity against human ACHN cells at 0.1 uM after 48 hrs by WST-1 assay; format: functional; method in brief: as §1
NCI-H460 [39] = assay: Cytotoxicity against human NCI-H460 cells at 0.03 uM after 48 hrs by WST-1 assay; format: functional; method in brief: as §2
Calu-1 [40] = assay: Cytotoxicity against human Calu1 cells after 48 hrs by WST-1 assay; format: functional, cell-based; details: Calu-1, 48 h; method in brief: as §1
HCT-116 [41] = assay: Cytotoxicity against human HCT116 cells at 0.01 uM after 48 hrs by WST-1 assay; format: functional; method in brief: as §1
ACHN [42] = assay: Cytotoxicity against human ACHN cells after 48 hrs by WST-1 assay; format: functional, cell-based; method in brief: as §1
ACHN [43] = assay: Cytotoxicity against human ACHN cells at 0.01 uM after 48 hrs by WST-1 assay; format: functional; method in brief: as §1
PANC-1 [44] = assay: Cytotoxicity against human PANC1 cells at 0.01 uM after 48 hrs by WST-1 assay; format: functional; method in brief: as §2
MCF-10A [45] = assay: Cytotoxicity against human MCF10A cells at 0.01 uM after 48 hrs by WST1 assay; format: cell-based
PANC-1 [46] = assay: Cytotoxicity against human PANC1 cells at 10 uM after 48 hrs by WST-1 assay; format: functional; method in brief: as §2
Calu-1 [47] = assay: Cytotoxicity against human Calu1 cells at 0.1 uM after 48 hrs by WST-1 assay; format: functional; method in brief: as §1
NCI-H460 [48] = assay: Cytotoxicity against human NCI-H460 cells at 0.01 uM after 48 hrs by WST-1 assay; format: functional; method in brief: as §2
MCF-10A [49] = assay: Cytotoxicity against human MCF10A cells at 3 uM after 48 hrs by WST1 assay; format: cell-based
PANC-1 [50] = assay: Cytotoxicity against human PANC1 cells at 0.1 uM after 48 hrs by WST-1 assay; format: functional; method in brief: as §2
NCI-H460 [51] = assay: Cytotoxicity against human NCI-H460 cells after 48 hrs by WST-1 assay; format: functional, cell-based; details: NCI-H460, 48 h; method in brief: as §2
HCT-116 [52] = assay: Cytotoxicity against human HCT116 cells at 30 uM after 48 hrs by WST-1 assay; format: functional; method in brief: as §1
NCI-H460 [53] = assay: Cytotoxicity against human NCI-H460 cells at 1 uM after 48 hrs by WST-1 assay; format: functional; method in brief: as §2
HCT-116 [54] = assay: Cytotoxicity against human HCT116 cells at 0.3 uM after 48 hrs by WST-1 assay; format: functional; method in brief: as §1
ACHN [55] = assay: Cytotoxicity against human ACHN cells at 1000 nM after 48 hrs by WST-1 assay; format: functional; method in brief: as §1
Calu-1 [56] = assay: Cytotoxicity against human Calu1 cells at 1000 nM after 48 hrs by WST-1 assay; format: functional; method in brief: as §1
HCT-116 [57] = assay: Cytotoxicity against human HCT116 cells at 1000 nM after 48 hrs by WST-1 assay; format: functional; method in brief: as §1
NCI-H460 [58] = assay: Cytotoxicity against human NCI-H460 cells at 1000 nM after 48 hrs by WST-1 assay; format: functional; method in brief: as §2
PANC-1 [59] = assay: Cytotoxicity against human PANC1 cells at 1000 nM after 48 hrs by WST-1 assay; format: functional; method in brief: as §2

With `CCOC(=O)C(C)C(=O)c1cnccn1` (centres undefined) the Activity (ACHN [1]) was 67.4%, the Activity (NCI-H460 [2]) was 87% and the Activity (HCT-116 [3]) was 90%. For the same compound, the Activity (PANC-1 [4]) was 100%, the Activity (HCT-116 [5]) was 26.9% and the Activity (PANC-1 [6]) was 15.9%. The Activity (PANC-1 [7]) was 10%, the Activity (NCI-H460 [8]) was 55% and the Activity (NCI-H460 [9]) was 14.2%. It also gave an Activity (PANC-1 [10]) of 29.2%, an Activity (Calu-1 [11]) of 2.9% and an Activity (NCI-H460 [12]) of 100%. The Activity (ACHN [13]) was 27.9%, the IC50 (HCT-116 [14]) was 1.3 µM and the Activity (PANC-1 [15]) was 67.8%. It also gave an Activity (ACHN [16]) of 82.3%, an Activity (MCF-10A [17]) of -14.1% and an Activity (MCF-10A [18]) of 6.3%. The Activity (Calu-1 [19]) was 85.3%, the Activity (ACHN [20]) was 51.6% and the Activity (Calu-1 [21]) was 60.8%. It also gave an Activity (NCI-H460 [22]) of 38.6%, an Activity (HCT-116 [23]) of 44.8% and an Activity (MCF-10A [24]) of 82.8%. For the same compound, the Activity (Calu-1 [25]) was 9.4%, the Activity (HCT-116 [26]) was 92.2% and the Activity (MCF-10A [27]) was -9.5%. The Activity (Calu-1 [28]) was 1.5%, the Activity (ACHN [29]) was -28.9% and the IC50 (PANC-1 [30]) was 2.9 µM. It also gave an Activity (Calu-1 [31]) of 22.8%, an Activity (ACHN [32]) of 46.2% and an Activity (MCF-10A [33]) of -6.8%. For the same compound, the Activity (HCT-116 [34]) was 18.8%, the IC50 (MCF-10A [35]) was 21.2 µM and the Activity (MCF-10A [36]) was 39.1%. The Activity (Calu-1 [37]) was 99.2%, the Activity (ACHN [38]) was 19% and the Activity (NCI-H460 [39]) was 6.7%. For the same compound, the IC50 (Calu-1 [40]) was 2.8 µM, the Activity (HCT-116 [41]) was 9.4% and the IC50 (ACHN [42]) was 3 µM. The Activity (ACHN [43]) was -23.4%, the Activity (PANC-1 [44]) was 8.3% and the Activity (MCF-10A [45]) was -15.2%. For the same compound, the Activity (PANC-1 [46]) was 92.1%, the Activity (Calu-1 [47]) was 6.7% and the Activity (NCI-H460 [48]) was 3.6%. For the same compound, the Activity (MCF-10A [49]) was 24%, the Activity (PANC-1 [50]) was 13.6% and the IC50 (NCI-H460 [51]) was 3 µM. For the same compound, the Activity (HCT-116 [52]) was 100%, the Activity (NCI-H460 [53]) was 44.6% and the Activity (HCT-116 [54]) was 32.3%.

In the case of `CN1CC[C@H](c2c(O)cc(O)c3c(=O)cc(-c4ccccc4Cl)oc23)[C@H](O)C1` [ALVOCIDIB], the Activity (ACHN [55]) is reported as 71%, the Activity (Calu-1 [56]) is reported as 88% and the Activity (HCT-116 [57]) is reported as 78%. The Activity (NCI-H460 [58]) was 71% and the Activity (PANC-1 [59]) was 74%.

Work on `Nc1ccn([C@@H]2O[C@H](CO)[C@@H](O)C2(F)F)c(=O)n1` [GEMCITABINE] yielded an Activity (ACHN [55]) of 73%, an Activity (Calu-1 [56]) of 71% and an Activity (HCT-116 [57]) of 74%. For the same compound, the Activity (NCI-H460 [58]) was 73% and the Activity (PANC-1 [59]) was 79%.
